In PMC8028158 (ACS Omega, 2021):
“Also recorded” adds a separate entry of the source.

Experiments:
[1] = system: AGS cells; test: MTT cell viability assay, AGS; type: cell-based, human; conditions: read-out: IC50 cell proliferation, AGS; 72 h, MTT
Summary of the method: (§1)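 Cells were seeded at 2000 per well, incubated overnight and exposed to test compound for 72 h. MTT was added for 4 h, formazan was dissolved in DMSO and absorbance was read at 570 nm. Viability was normalized to untreated wells, giving mean ± SEM of three trials. IC50 was calculated from relative survival.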

[2] = system: MKN-45 cells; test: MTT cell viability assay, MKN-45; type: cell-based, human; conditions: read-out: IC50 cell proliferation, MKN-45; 72 h, MTT
Summary of the method: as §1

[3] = molecular target: T1, TRPC6 (Mus musculus, UniProt Q61143); conditions: read-out: IC50 TRPC6; nonselective TRPC6 antagonist; cited from earlier work
T1 sequence (Q61143 1-930): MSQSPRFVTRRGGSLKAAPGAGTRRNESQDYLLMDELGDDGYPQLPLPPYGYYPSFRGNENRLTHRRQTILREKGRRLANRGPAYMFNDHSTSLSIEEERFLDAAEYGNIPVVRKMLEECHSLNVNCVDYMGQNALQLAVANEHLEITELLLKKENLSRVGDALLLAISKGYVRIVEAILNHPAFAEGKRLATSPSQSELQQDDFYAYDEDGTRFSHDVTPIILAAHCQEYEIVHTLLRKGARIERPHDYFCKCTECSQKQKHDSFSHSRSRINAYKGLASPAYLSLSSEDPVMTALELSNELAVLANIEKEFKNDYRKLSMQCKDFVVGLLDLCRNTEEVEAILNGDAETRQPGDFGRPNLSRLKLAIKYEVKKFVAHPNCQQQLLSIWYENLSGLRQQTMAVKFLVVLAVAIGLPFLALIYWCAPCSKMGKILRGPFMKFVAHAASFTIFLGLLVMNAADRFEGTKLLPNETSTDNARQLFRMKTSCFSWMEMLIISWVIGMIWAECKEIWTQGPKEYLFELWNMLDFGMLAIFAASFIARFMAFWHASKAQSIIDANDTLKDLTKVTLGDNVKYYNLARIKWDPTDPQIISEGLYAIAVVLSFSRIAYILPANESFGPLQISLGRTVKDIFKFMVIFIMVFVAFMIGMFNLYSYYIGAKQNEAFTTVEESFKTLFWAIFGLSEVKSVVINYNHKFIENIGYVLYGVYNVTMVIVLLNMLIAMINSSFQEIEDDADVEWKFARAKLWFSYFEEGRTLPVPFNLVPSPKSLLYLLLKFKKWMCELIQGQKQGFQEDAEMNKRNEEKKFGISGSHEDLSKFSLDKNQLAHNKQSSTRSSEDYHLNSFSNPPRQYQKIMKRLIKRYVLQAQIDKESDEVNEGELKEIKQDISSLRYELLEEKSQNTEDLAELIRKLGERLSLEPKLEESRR

[4] = molecular target: T2, mouse TRPC6 (Mus musculus, UniProt Q61143); test: Fluorescence Ca2+ assay, inhibition of HDM-activated TRPC6 in HEK293 cells; type: cell-based; conditions: HEK293 cells with stable expression of mouse TRPC6
T2 sequence (Q61143 1-930): T1 sequence (Q61143 1-930)
Summary of the method: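 HEK293 cells co-expressing mouse TRPC6 and the Gq/11-PLC-coupled M5 muscarinic receptor were loaded with Fluo-4. Cells were preincubated with test compound at various concentrations for 5 min, then HDM (10 μM) was added, and fluorescence was read in a microplate reader. Traces were expressed as ΔF over F0. IC50 came from a Hill fit of one experiment (N = 3).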

Row | IC50 [1] [µM] | IC50 [2] [µM] | SMILES | IC50 [3] [µM] | TRPC6 antagonistic potency (in words) [4]
1 | 37 | 15.3 | COc1ccc(CCCOC(Cn2ccnc2)c2ccc(OC)cc2)cc1 (stereo not shown) [SKF-96365, 1H-Imidazole, 1-[2-(4-methoxyphenyl)-2-[3-(4-methoxyphenyl)propoxy]ethyl], reference compound] | 4.9 | 
2 |  |  | COc1cccc2sc(N(CCN(C)C)C(=O)c3ccc4ccccc4c3)nc12 [Compound 1r, N-(2-(dimethylamino)ethyl)-N-(4-methoxybenzo[d]thiazol-2-yl)-2-naphthamide] |  | No in vitro potency; also recorded: no antagonistic potency
